Measured values published in the RNAGym collection of RNA variant scans (doi:10.1002/anie.201605470).

B1: Osa-1-4 twister ribozyme (parent)
chain: CCGCCUAACACUGCCAAUGCCGGUCCCAAGCCCGGAUAAAAGUGGAGGGGGCGG

Variants of: B1
Test: self-cleavage, relative activity (ratio to wild type); higher = more cleavage; co-transcriptional
Procedure, shortened: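 The 48 positions downstream of the cleavage site in a 54-nucleotide Oryza sativa twister ribozyme template were synthesised at 97 % wild-type base and 1 % of each other base. The template was transcribed in vitro at 37 °C for 2 h, with self-cleavage allowed during transcription. Reads with or without upstream sequence after deep sequencing marked cleavage status, and relative activity is fraction cleaved normalised to wild type.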

Going from CCGCCUGACACUGCCAAUGCCGUUCCCAAGCCCGGAUAAAAGUGGAGGGGGCGG [A7G G23U] to CCGCCUUACACUGCCAAUGCCGGUUCCAAGCCCGGAUAAAAGUGGAGGGGGCGG [A7U C25U], the self-cleavage rises from 0.04 to 0.2.

First: CCGCCUUACACUGCCAAUGCCGGUGCCAAGCCCGGAUAAAAGUGGAGGGGGCGG [A7U C25G]
Second: CCGCCUUACACUGCCAAUGCCGGUACCAAGCCCGGAUAAAAGUGGAGGGGGCGG [A7U C25A]
The self-cleavage of the first is higher: 0.08 for the first, 0.03 for the second.

First: CCGCCUGACACUGCCAAUGCCGGUCCCAAGCCCGGAUAAAAGUGCAGGGGGCGG [A7G G45C]
Second: CCGCCUGACACUGCCAAUGCCGGUCCCAAGCCCGGAUAAAAGUGAAGGGGGCGG [A7G G45A]
The self-cleavage of the first is lower: 0.04 for the first, 0.08 for the second.

First: CCGCCUGACACUGCCAAUGCCGGUCCCAAGCCCGGAUAAAAGUGUAGGGGGCGG [A7G G45U]
Second: CCGCCUGACACUCCCAAUGCCGGUCCCAAGCCCGGAUAAAAGUGGAGGGGGCGG [A7G G13C]
The self-cleavage of the first is higher: 0.05 for the first, 0.03 for the second.

Going from CCGCCUGACACUUCCAAUGCCGGUCCCAAGCCCGGAUAAAAGUGGAGGGGGCGG [A7G G13U] to CCGCCUGACACUACCAAUGCCGGUCCCAAGCCCGGAUAAAAGUGGAGGGGGCGG [A7G G13A], the self-cleavage rises from 0.02 to 0.06.

Compared with CCGCCUGACACUGCCAAUGCCGGUCCCAAGCCCGGAUAAAAGUUGAGGGGGCGG [A7G G44U], CCGCCUGACACUGCCAAUGCCGGUCCCAAGCCCGGAUAAAAGUCGAGGGGGCGG [A7G G44C] is higher in self-cleavage: 0.15 for the first, 0.21 for the second.

First: CCGCCUGACACUGCCAAUGCCGGUCCCAAGCCCGGAUAAAAGUAGAGGGGGCGG [A7G G44A]
Second: CCGCCUGACACUGCCAAUGCCGGUCCCAACCCCGGAUAAAAGUGGAGGGGGCGG [A7G G30C]
The self-cleavage of the first is higher: 0.13 for the first, 0.03 for the second.

First: CCGCCUGACACUGCCAAUGCCGGUCCCAAACCCGGAUAAAAGUGGAGGGGGCGG [A7G G30A]
Second: CCGCCUGACACUGCCAAUGCCGGUCCCAAUCCCGGAUAAAAGUGGAGGGGGCGG [A7G G30U]
The self-cleavage of the first is lower: 0.04 for the first, 0.05 for the second.

Going from CCGCCUGACACUGCCAAUCCCGGUCCCAAGCCCGGAUAAAAGUGGAGGGGGCGG [A7G G19C] to CCGCCUGACACUGCCAAUACCGGUCCCAAGCCCGGAUAAAAGUGGAGGGGGCGG [A7G G19A], the self-cleavage rises from 0.06 to 0.15.

Going from CCGCCUGACACUGCCAAUUCCGGUCCCAAGCCCGGAUAAAAGUGGAGGGGGCGG [A7G G19U] to CCGCCUGACACUGCCAAUGCCGGUCCCAAGCCCGGAUAAAAGUGGAGGGGCCGG [A7G G51C], the self-cleavage falls from 0.07 to 0.05.

First: CCGCCUGACACUGCCAAUGCCGGUCCCAAGCCCGGAUAAAAGUGGAGGGGUCGG [A7G G51U]
Second: CCGCCUGACACUGCCAAUGCCGGUCCCAAGCCCGGAUAAAAGUGGAGGGGACGG [A7G G51A]
The self-cleavage of the first is lower: 0.08 for the first, 0.12 for the second.

Compared with CCGCCUGACACUGCCAAUGCCGGUCCCAAGCCCAGAUAAAAGUGGAGGGGGCGG [A7G G34A], CCGCCUGACACUGCCAAUGCCGGUCCCAAGCCCUGAUAAAAGUGGAGGGGGCGG [A7G G34U] is lower in self-cleavage: 0.21 for the first, 0.12 for the second.

First: CCGCCUGACACUGCCAAUGCCGGUCCCAAGCCCCGAUAAAAGUGGAGGGGGCGG [A7G G34C]
Second: CCGCCUGACACUGCCAAUGCCGGUCCCAAGCCCGGAUAAAAGUGGAAGGGGCGG [A7G G47A]
The self-cleavage of the first is higher: 0.14 for the first, 0.08 for the second.

First: CCGCCUGACACUGCCAAUGCCGGUCCCAAGCCCGGAUAAAAGUGGAUGGGGCGG [A7G G47U]
Second: CCGCCUGACACUGCCAAUGCCGGUCCCAAGCCCGGAUAAAAGUGGACGGGGCGG [A7G G47C]
The self-cleavage of the first is higher: 0.07 for the first, 0.05 for the second.

CCGCCUUACACUGCUAAUGCCGGUCCCAAGCCCGGAUAAAAGUGGAGGGGGCGG [A7U C15U] and CCGCCUUACACUGCAAAUGCCGGUCCCAAGCCCGGAUAAAAGUGGAGGGGGCGG [A7U C15A] are the same in self-cleavage: 0.06 for the first, 0.06 for the second.

First: CCGCCUUACACUGCGAAUGCCGGUCCCAAGCCCGGAUAAAAGUGGAGGGGGCGG [A7U C15G]
Second: CCGCCUGACACUGCCAAUGCCGGUCCCAAGCCCGGAUAAAAAUGGAGGGGGCGG [A7G G42A]
The self-cleavage of the first is lower: 0.11 for the first, 0.13 for the second.

Compared with CCGCCUGACACUGCCAAUGCCGGUCCCAAGCCCGGAUAAAAUUGGAGGGGGCGG [A7G G42U], CCGCCUGACACUGCCAAUGCCGGUCCCAAGCCCGGAUAAAACUGGAGGGGGCGG [A7G G42C] is higher in self-cleavage: 0.05 for the first, 0.08 for the second.

Going from CCGCCUGACACUGCCAAUGCCGGUCCCAAGCCCGGAUAAAAGUGGAGAGGGCGG [A7G G48A] to CCGCCUGACACUGCCAAUGCCGGUCCCAAGCCCGGAUAAAAGUGGAGUGGGCGG [A7G G48U], the self-cleavage falls from 0.06 to 0.05.

Compared with CCGCCUGACACUGCCAAUGCCGGUCCCAAGCCCGGAUAAAAGUGGAGCGGGCGG [A7G G48C], CCGCCUGACACUGCCAAUGCCGGUCCCAAGCCCGGAUAAAAGUGGAGGGGGGGG [A7G C52G] is higher in self-cleavage: 0.05 for the first, 0.32 for the second.

Going from CCGCCUGACACUGCCAAUGCCGGUCCCAAGCCCGGAUAAAAGUGGAGGGGGUGG [A7G C52U] to CCGCCUGACACUGCCAAUGCCGGUCCCAAGCCCGGAUAAAAGUGGAGGGGGAGG [A7G C52A], the self-cleavage falls from 0.55 to 0.29.

Compared with CCGCCUUAUACUGCCAAUGCCGGUCCCAAGCCCGGAUAAAAGUGGAGGGGGCGG [A7U C9U], CCGCCUUAAACUGCCAAUGCCGGUCCCAAGCCCGGAUAAAAGUGGAGGGGGCGG [A7U C9A] is higher in self-cleavage: 0.04 for the first, 0.05 for the second.

CCGCCUUAGACUGCCAAUGCCGGUCCCAAGCCCGGAUAAAAGUGGAGGGGGCGG [A7U C9G] and CCGCCUUACACUGCCAAUGCGGGUCCCAAGCCCGGAUAAAAGUGGAGGGGGCGG [A7U C21G] are the same in self-cleavage: 0.05 for the first, 0.05 for the second.

Compared with CCGCCUUACACUGCCAAUGCAGGUCCCAAGCCCGGAUAAAAGUGGAGGGGGCGG [A7U C21A], CCGCCUUACACUGCCAAUGCUGGUCCCAAGCCCGGAUAAAAGUGGAGGGGGCGG [A7U C21U] is higher in self-cleavage: 0.08 for the first, 0.1 for the second.

Going from CCGCCUGACACUGCCAAUGCCGGCCCCAAGCCCGGAUAAAAGUGGAGGGGGCGG [A7G U24C] to CCGCCUGACACUGCCAAUGCCGGACCCAAGCCCGGAUAAAAGUGGAGGGGGCGG [A7G U24A], the self-cleavage rises from 0.07 to 0.08.

In the case of CCGCCUGACACUGCCAAUGCCGGGCCCAAGCCCGGAUAAAAGUGGAGGGGGCGG [A7G U24G], the self-cleavage is reported as 0.04.
